# Source: PubChem (The Scripps Research Institute Molecular Screening Center)
# LEDGF integ inh: blocks HIV-1 LEDGF/p75-dependent DNA integration. 370,000 compounds, 0.64% hits. TR-FRET IN-LEDGF/p75 DNA integration, Eu/Cy5. inhibition, % at 3.7 µM;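 active = inhibition above the screen-wide mean plus 3 SD, cut at about 13% in these data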;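 note: signal is the Cy5 over europium emission ratio at 671 and 618 nm; 0% = plate median of compound wells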
# MBD2 inh: blocks human MBD2 binding to methylated DNA; Q9UBB5; TR-FRET, MBD2 binding to methylated oligonucleotide; inhibition, % at 4.4 µM; 370,000 compounds, 0.31% hits; AID 686964; in the data active = inhibition above about 13%
# Target sequence (Q9UBB5 whole entry, looked up): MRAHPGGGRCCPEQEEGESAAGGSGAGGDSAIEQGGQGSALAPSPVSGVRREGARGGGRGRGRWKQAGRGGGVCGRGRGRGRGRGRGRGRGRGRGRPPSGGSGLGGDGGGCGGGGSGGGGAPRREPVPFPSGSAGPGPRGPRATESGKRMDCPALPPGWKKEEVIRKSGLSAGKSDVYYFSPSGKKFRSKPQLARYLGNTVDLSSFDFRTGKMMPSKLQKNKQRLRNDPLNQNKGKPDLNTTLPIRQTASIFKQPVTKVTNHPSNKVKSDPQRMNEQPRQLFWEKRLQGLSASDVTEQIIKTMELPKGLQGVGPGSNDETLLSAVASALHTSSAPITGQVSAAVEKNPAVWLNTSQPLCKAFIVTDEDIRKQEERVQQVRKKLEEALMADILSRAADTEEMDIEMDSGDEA
# TDP2 absorb: TDP2 (human) inhibition, absorbance primary screen | recombinant TDP2, T5PNP hydrolysis, p-nitrophenol absorbance 415 nm | inhibition, % at 12.8 µM | 370,000 compounds, 0.34% hits;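 active = inhibition above the mean of all tested compounds plus 3 SD, set per campaign, cut at about 25% in these data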;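 note: 0% = DMSO with enzyme and 100% = buffer with substrate but no TDP2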
#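 System – recombinant human TDP2 · Quantity – TDP2 enzyme at 120 nM final · Doses – single concentration, 12.8 µM nominal, with 1% DMSO · Incubation – 2 h at 37 °C · Measured by – epi absorbance of p-nitrophenol freed from T5PNP by hydrolysis · Read-out – % inhibition relative to enzyme-containing and enzyme-free wells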
# UHRF1 binding: blocks human UHRF1 binding to methylated DNA. Q96T88. UHRF1 binding to methylated oligo, TR-FRET. inhibition, % at 4.4 µM. 370,000 compounds, 0.75% hits; in the data active = inhibition above about 21%;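 note: UHRF1 SRA domain binding a hemimethylated CpG hairpin DNA probe; 0% = median of test compound wells and 100% = reference inhibitor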
# Active calls of the source: *. An excerpt weighted towards active compounds, which were near 1.6% of everything screened.
SMILES,LEDGF integ inh,MBD2 inh,TDP2 absorb,UHRF1 binding
CCCCOC(=O)Nc1ccc(S(=O)(=O)Nc2onc(C)c2C)cc1,-2.9,-2.1,8.7,21.1*
O=C(Nc1c2c(nc3ccccc13)CCCC2)c1ccccc1Cl,4.8,1.9,5.1,-1.4
COC(=O)c1cc(C2(c3c[nH]c4ccccc34)CCN(C(=O)OC(C)(C)C)CC2)n2ccccc12,3.0,-0.6,-4.3,-1.5
CSC1SCC2C(=O)N(C)C(C(C)C)C(=O)OCC(NC(=O)c3cnc4ccccc4n3)C(=O)NC(C)C(=O)N(C)C1C(=O)N(C)C(C(C)C)C(=O)OCC(NC(=O)c1cnc3ccccc3n1)C(=O)NC(C)C(=O)N2C (stereo not drawn),-50.9,95.1*,3.6,-34.9
CCOC(=O)c1cnc(Nc2nc3ccccc3o2)nc1CN1CCN(C)CC1,17.9*,-3.3,-4.1,-4.5
Nc1c(C(=O)N/N=C/c2cccnc2)oc2nc(-c3ccccc3)cc(-c3ccco3)c12,4.8,-6.9,-4.4,-4.9
C#CCN1CC(N(C)CCCO)CS1(=O)=O (stereo not drawn),-4.0,-2.8,5.3,-3.5
COCCn1c(SCC(=O)Nc2ccccc2C(F)(F)F)nc2ccccc2c1=O,2.0,1.4,-3.1,-5.6
COc1ccc(CCNC(=O)CSc2nc(O)cc(=O)[nH]2)cc1OC,-1.3,0.2,-6.4,0.2
CCCn1c(SCC(=O)c2cc(C)n(-c3ccc4c(c3)OCO4)c2C)n[nH]c1=O,-0.5,2.0,-1.5,-1.4
Cc1cc(C)n(-c2ccc(F)cc2)c(=O)c1C(=O)O,5.3,10.7,-1.3,23.0*
N#Cc1c(Cl)cccc1N1CCCC1,1.7,-3.3,23.3,4.1
O=c1c(CO)cc(CO)cc(CO)c1O,-3.6,-2.0,-2.7,-1.2
CC(=O)c1c(O)cc(C)n(-c2ccc(F)cc2)c1=O,0.5,-0.8,-3.4,3.5
O=S1(=O)CC(N2CCN(Cc3ccccc3F)CC2)CN1Cc1cn(Cc2ccc(C(F)(F)F)cc2)nn1 (stereo not drawn),7.5,4.2,-7.9,21.0*
CN1C(=O)c2cc(NC(=O)Cc3cccs3)ccc2OC[C@@H]2O[C@@H](CC(=O)N[C@H]3CCN(Cc4ccccc4)C3)CC[C@@H]21,-2.6,1.1,-0.5,0.0
Cc1ccc(S(=O)(=O)N(C)C[C@@H]2Oc3ncc(C#CCC(C)C)cc3C(=O)N([C@H](C)CO)C[C@H]2C)cc1,-4.8,8.5,1.6,22.8*
COc1ccc(CN2C(=O)C(CC(=O)NCCN3CCOCC3)CC(C(=O)N(C)C)=C2C)cc1 (stereo not drawn),4.8,-5.0,2.1,1.5
O=S(=O)(c1ccc2c(c1)OCCO2)N1CCN(S(=O)(=O)c2c(F)cc(F)cc2F)CC1,6.1,6.2,16.9,28.9*
COc1ccc(N2CC(C(=O)Nc3ncccc3C)CC2=O)cc1 (stereo not drawn),2.4,1.8,-4.2,27.2*
Clc1ccc2c(SCC3CO3)c3ccccc3nc2c1 (stereo not drawn),-3.6,-0.7,5.3,71.5*
Cc1cccc(OCC(=O)N(Cc2nnc(-c3ccccc3Cl)o2)C2CC2)c1,-7.6,-2.2,-12.6,68.5*
Cc1cc(C)cc(OCC(=O)NC2CCCc3ccccc32)c1 (stereo not drawn),0.3,-0.9,3.3,21.3*
CCc1nccn1CC(=O)c1ccc(O)c(O)c1,0.8,3.5,-9.2,12.9
CCOC(=O)[C@]12CCCC3=C1N(CCC3)C(=O)[C@@H](CC(=O)NCc1cccc3ccccc13)C2,4.1,-1.2,-5.2,1.5
SMILES,LEDGF integ inh,MBD2 inh,TDP2 absorb,UHRF1 binding
O=C(O)c1cc(N/N=C/c2ccc(N3CCOCC3)s2)ccc1Cl,68.2*,43.3*,15.1,93.2*
Cn1c(=O)[nH]c(=O)c2[nH]c(NCCCN3CCOCC3)nc21,-0.1,4.7,1.9,23.0*
CCOC(=O)[C@@H]1c2[nH]c3ccccc3c2C[C@@]2(C(=O)OC)C=CCN12,-1.9,6.4,-5.8,0.4
CN(C)CCN1C(=O)CCC2(C)C1=CCC1C2CCC2(C)C1CCC2(C)O (stereo not drawn),-0.6,-1.8,6.0,80.1*
CN1C(=O)c2cc(NC(=O)Nc3ccccc3)ccc2OC[C@H]2O[C@@H](CC(=O)N[C@H]3CCN(Cc4ccccc4)C3)CC[C@@H]21,-1.6,8.1,5.1,4.8
CCOC(=O)c1[nH]c(C)c(C(=O)OCc2c(C)noc2C)c1C,-1.8,5.4,-3.8,22.2*
O=C(CCC(=O)Nc1ccc(F)cc1)N/N=C/c1ccc(O)cc1,-3.2,0.3,-1.4,0.7
CCS(=O)(=O)N1Cc2ccccc2CC1C(=O)Nc1cccc(C)c1 (stereo not drawn),-11.2,3.6,-0.7,49.9*
Cc1ccc(C(=O)Nc2nc(-c3cc(Cl)sc3Cl)cs2)cc1,-1.9,7.6,11.3,23.1*
O=C(Cn1nc(C(F)(F)F)cc1C1CC1)Nc1ccccc1F,-0.7,-1.7,3.9,4.1
CN1OC[C@@H]2CN(Cc3ccc4c(c3)OCO4)[C@H](c3ccc(-n4ccnc4)cc3)C[C@@H]21,3.0,1.5,-2.4,3.1
CC1=C(C(=O)N(C)C)CC(CC(=O)NCc2cccs2)C(=O)N1Cc1ccc(F)cc1 (stereo not drawn),-1.2,8.5,10.1,23.5*
Cc1ccc2nc(-c3ccco3)c(Cc3ccsc3)n2c1,-1.0,7.4,4.2,22.9*
C/C(=N\Nc1ccc(Cl)c(C(=O)O)c1)c1cccs1,2.5,2.3,-23.1,17.2
O=C(Oc1c(CN2CCOCC2)cc(Cl)c2cccnc12)c1ccccc1F,-3.7,12.5,-7.9,22.5*
COC(=O)N/N=C1/C/C(=N\NC(=O)OC)c2ccccc21,32.5*,-10.3,50.1*,-8.2
CC(=O)N1CCCN(C(=O)Cn2cnc3ccccc3c2=O)CC1,1.0,-1.8,5.0,0.5
COc1ccc(CNC(=O)C2CCN(c3nnc(N4CCCC4=O)s3)CC2)cc1,3.1,2.5,-4.0,22.3*
C[C@H]1COc2cc(N3CCCC3)ccc2S(=O)(=O)N1C,-0.8,2.2,-6.2,-1.4
C/C(=N\Nc1ccc(Cl)c(C(=O)O)c1)c1ccc[nH]1,7.5,5.3,-5.9,23.4*
CN(C)c1ccc(-c2[nH][nH]c(=O)c2NC(=O)c2ccccn2)cc1,11.4,14.8*,87.0*,15.8
CCOC(=O)C1CCN(S(=O)(=O)c2ccc3c(c2)CCCN3C(C)=O)CC1,-0.5,-1.0,5.0,0.4
COc1ccc(-c2nc3c(C(=O)NCCN(C)C)cccc3c3ccccc23)cc1,-7.2,12.6,-1.4,-13.9
CC(C)(C)OC(=O)N1CCC(N[C@@H](Cc2c[nH]c3ccccc23)C(=O)NCCc2c[nH]c3ccccc23)(C(=O)NC2CCCCC2)CC1,-1.6,-2.6,12.7,1.2
O=C(COC(=O)c1ccc[nH]c1=O)NC1CCCCCC1,-4.7,0.2,13.7,55.7*
CC1=NN(c2ccccc2)C(=O)/C1=C\c1ccc(Oc2ccc([N+](=O)[O-])cc2[N+](=O)[O-])cc1,31.4*,15.2*,78.0*,19.3
